# An excerpt weighted towards active compounds, which were near 1.7% of everything screened.
# Rpn11 inh: Rpn11 (PSMD14) deubiquitinase inhibitors, primary screen, biochemical, fluorescence polarization, uHTS; actives 0.59% (n = 360,000); AID 588493, 2011; calls only at 20 µM; human 26S proteasome, Ub4-pepOG fluorescence polarization; 20S core pre-blocked with epoxomicin;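 active means inhibition at 20 µM, scaled to each plate's controls, above about 33%, limit read from the data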
# IDE cell inh: human IDE inhibitors in live cells, primary screen, fluorescence polarization, HEK cells, FAbetaB substrate; inhibition, % at 5.59 µM; FAbetaB cleavage; Insulin-degrading enzyme (Homo sapiens), P14735; actives 0.41% (n = 320,000); AID 434962, 2010;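 active means percent inhibition above the average of all tested compounds plus 3 SD, set per screening campaign, cut at about 16% in these data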;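 further: IDE supplied by intact live HEK cells; FP after avidin binding of uncleaved biotin substrate so inhibition keeps polarization high; 0% = DMSO wells and 100% = 60 µM reference IDE inhibitor Ii1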
# Target sequence (P14735 whole entry, looked up): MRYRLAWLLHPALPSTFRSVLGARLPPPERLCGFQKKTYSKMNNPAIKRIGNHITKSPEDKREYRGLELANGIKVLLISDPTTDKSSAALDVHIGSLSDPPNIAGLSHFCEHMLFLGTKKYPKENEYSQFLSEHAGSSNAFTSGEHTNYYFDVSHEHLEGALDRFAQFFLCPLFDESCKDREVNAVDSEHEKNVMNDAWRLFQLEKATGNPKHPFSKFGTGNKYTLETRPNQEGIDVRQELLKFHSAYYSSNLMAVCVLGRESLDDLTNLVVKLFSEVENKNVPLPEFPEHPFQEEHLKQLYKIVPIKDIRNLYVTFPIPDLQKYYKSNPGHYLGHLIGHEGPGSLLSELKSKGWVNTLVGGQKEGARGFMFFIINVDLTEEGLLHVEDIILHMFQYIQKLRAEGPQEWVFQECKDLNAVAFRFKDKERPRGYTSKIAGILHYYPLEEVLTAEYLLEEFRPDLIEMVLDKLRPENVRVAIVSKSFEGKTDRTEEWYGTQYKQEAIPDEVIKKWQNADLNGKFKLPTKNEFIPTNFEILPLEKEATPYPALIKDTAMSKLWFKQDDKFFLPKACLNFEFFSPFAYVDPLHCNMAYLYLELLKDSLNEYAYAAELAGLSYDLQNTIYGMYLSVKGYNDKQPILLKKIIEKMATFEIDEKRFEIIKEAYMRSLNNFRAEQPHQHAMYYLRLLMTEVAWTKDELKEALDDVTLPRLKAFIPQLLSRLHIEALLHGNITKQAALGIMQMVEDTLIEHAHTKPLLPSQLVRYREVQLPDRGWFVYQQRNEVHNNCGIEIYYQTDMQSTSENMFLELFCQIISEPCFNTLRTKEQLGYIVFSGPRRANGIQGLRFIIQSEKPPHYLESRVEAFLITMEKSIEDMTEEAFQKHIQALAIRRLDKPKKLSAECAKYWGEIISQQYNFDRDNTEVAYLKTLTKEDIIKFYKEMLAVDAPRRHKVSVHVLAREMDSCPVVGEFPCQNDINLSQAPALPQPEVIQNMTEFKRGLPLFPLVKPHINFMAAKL
# IDE cell activ: human IDE activators in live cells, primary screen, fluorescence polarization, HEK cells, FAbeta-B substrate. FAbeta-B cleavage; 0% vehicle, 100% cell-free pure enzyme wells. actives 0.073% (n = 340,000). Insulin-degrading enzyme (Homo sapiens), P14735. activation, % at 5.96 µM. AID 493087, 2011;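 active means activation above the mean of all tested compounds plus 3 SD, set per screening campaign, cut at about 17% in these data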
# TPT1 inhibitor: Candida albicans TPT1 enzyme inhibitors, primary screen, biochemical, fluorescence polarization; inhibition, % at 5 µM; AID 1962, 2009; actives 0.81% (n = 300,000); tRNA 2'-phosphotransferase TPT1 (Candida albicans SC5314); recombinant caTPT1, FP RNA substrate dephosphorylation;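 active means inhibition above the mean of all tested compounds plus 3 SD, set per screening campaign, cut at about 24% in these data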;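 further: plate controls were DMSO alone for no effect and ferristatin control at 100 nM for full effect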
# CSN deneddyl inh: inhibitors of CSN-mediated cullin deneddylation, primary screen, biochemical, fluorescence polarization, uHTS. inhibition, % at 12.5 µM. Purified CSN, SCF-Nedd8-OG deneddylation. actives 0.38% (n = 360,000). COP9 signalosome complex subunit 5 (Homo sapiens), Q92905;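 active means pattern-corrected inhibition above about 35%, with an unprinted fluorescence ratio check between 0.5 and 1.5, limit read from the data, passing the limit was not always enough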;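 further: 0% = enzyme with substrate and 100% = substrate without enzyme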
#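 Assay system: Purified human Csn5 enzyme expressed in HEK293T cells | Amount: Enzyme 0.24 nM | Measured by: Fluorescence polarization readout | Medium: Tris/NaCl/DTT buffer, pH 7.5 | Compound dosing: One concentration, 12.5 µM, 0.25% DMSO | Times: 90 min incubation of compound, enzyme and substrate at room temperature | Control set: no-enzyme wells high, enzyme-with-substrate wells low | Read-out: % inhibition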
# HNF4A DNA FP: change in binding of human HNF4A to DNA, primary screen, biochemical, fluorescence polarization, FITC-DNA | Hepatocyte nuclear factor 4-alpha (Homo sapiens), P41235 | 1 h | activity change, % at 10 µM | actives 0.3% (n = 360,000); in the data active means activity change above about 30%, passing the limit was not always enough
# TPT1 inh confirm: Candida albicans TPT1 inhibitors, confirmation, biochemical, fluorescence polarization, triplicate; inhibition, % at 5 µM; recombinant caTPT1, RNase T1 coupled; shares compounds with TPT1 inhibitor; actives 74% (n = 2,400);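 active means inhibition above the primary screen limit, the mean inhibition of all tested compounds plus 3 SD, cut at about 25% in these data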
# RNase T1 inh: RNase T1 inhibitors, counter-screen for TPT1 inhibitor project, biochemical, fluorescence polarization. AID 2153, 2009. shares compounds with TPT1 inhibitor. actives 83% (n = 2,400). RNase T1 cleavage, 1536-well. inhibition, % at 5 µM;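 active means inhibition above the solvent-only control well mean plus 3 SD, limit set per screening run, cut at about 23% in these data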;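 further: plate controls were DMSO wells with enzyme for no effect and wells without RNase T1 for full effect; inhibitors block cleavage so intact labeled substrate keeps polarization high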
# * hit, by the source's call; i = inactive; / = no result given.
SMILES,Rpn11 inh,IDE cell inh,IDE cell activ,TPT1 inhibitor,CSN deneddyl inh,HNF4A DNA FP,TPT1 inh confirm,RNase T1 inh
Cc1nc2scc(C)n2c(=O)c1S(=O)(=O)N1CCN(c2ccc([N+](=O)[O-])cc2)CC1,i,1,7,-2,7,0,/,/
COc1ccc(OCC(=O)N/N=C(\C)c2ccc(OC)cc2)cc1,i,3,-4,-1,-2,0,/,/
Nc1nonc1C(=O)N/N=C/c1cc(Br)ccc1O,/,-6,/,33*,/,/,30*,38*
CC(=O)Nc1ccc(N=Cc2c(O)ccc3ccccc23)cc1,/,0,-1,46*,42,77*,46*,79*
Cc1cccc(OCC(=O)O/N=C(\N)c2ccc(Cl)cc2)c1,i,-2,-4,4,0,4,/,/
COC(=O)c1sc(N2C(=O)C(O)=C(C(=O)c3ccc(C)o3)C2c2ccco2)nc1C (configuration not stated),i,2,1,8,1,-1,/,/
CC(=C1C(=O)c2ccccc2C1=O)N1CCN(Cc2ccccc2)CC1,i,3,5,0,2,0,/,/
C/C(CC(=O)NCc1ccco1)=N\NC(=O)Cc1ccc(-c2ccccc2)cc1,i,-2,-7,38*,-1,0,0,4
CN(C)S(=O)(=O)c1cccc(NC(=S)N/N=C/c2cc(Br)ccc2O)c1,/,12,-25,25*,21,14,53*,59*
Cc1[nH]c2ccccc2c1/C=C(\C#N)C(=O)NCc1ccccc1,i,1,6,31*,6,12,41*,49*
CN1CCc2c(sc(/N=C/c3cccs3)c2C(N)=O)C1,i,-2,-7,39*,-2,20,43*,56*
Cn1c(SCC(=O)N2CCOCC2)nnc1-c1ccco1,i,3,-2,1,-4,1,/,/
Cn1c(=O)c(/C=C/c2ccc(F)cc2)nc2ccccc21,i,/,4,/,-10,2,/,/
CSCc1nc2sc(C(=O)Nc3nc(C)cs3)c(C)c2c(=O)[nH]1,/,2,1,33*,7,25,39*,51*
Cc1ccc(S(=O)(=O)Cc2nnnn2-c2ccccc2)cc1,i,3,2,-2,19,4,/,/
O=C(OCC(=O)c1ccccc1)C1=NN(c2ccccc2)C(=O)CC1,i,3,-6,/,-5,1,/,/
Cc1nn(C)cc1-c1cc(C(=O)O)c2ccccc2n1,i,-1,2,-2,-2,1,/,/
O=C(COC(=O)c1ccccc1)NC12CC3CC(CC(C3)C1)C2,i,-2,-2,/,-1,1,/,/
O=[N+]([O-])c1ccc(O)c(/C=N/n2cnc3ccccc32)c1,i,-4,2,-2,-1,3,/,/
Cc1nnc(N2CCOCC2)c2nn(-c3cccc(Cl)c3)c(C)c12,/,6,4,28*,11,21,69*,76*
O=C(O)C(=O)/C(=C\c1ccc(Cl)cc1)c1ccc2ccccc2n1,i,6,2,41*,12,13,35*,49*
CC1=C(C(=O)OC(C)(C)C)C(c2cccs2)NC(=O)N1 (configuration not stated),i,9,6,1,-10,0,/,/
CCOC(=O)c1c(NC(=O)Nc2ccc(F)cc2)sc2c1CCN(C)C2,i,2,-2,1,4,14,/,/
CCN(CC)C1=CC2=CC(=C(C#N)C#N)CCC2CC1 (configuration not stated),/,-20,44*,32*,-75,-99,22,37*
Nc1nc(-c2ccccc2)c(-c2ccc([N+](=O)[O-])cc2)s1,i,1,-6,40*,2,13,51*,69*
SMILES,Rpn11 inh,IDE cell inh,IDE cell activ,TPT1 inhibitor,CSN deneddyl inh,HNF4A DNA FP,TPT1 inh confirm,RNase T1 inh
COc1ccc2o/c(=N\O)c(C(=O)Nc3ccccc3OC)cc2c1,i,28*,-2,162*,4,1,127*,125*
CCOc1cc2c(C#N)c(N3CCCC3)nc(N)c2c(N)n1,i,-2,1,5,1,5,/,/
CCc1ccc(CN(Cc2cccnc2)C(=O)/C=C/c2ccc(OC)cc2)cc1,/,2,2,39*,26,60*,89*,102*
NC(=O)c1c(NC(=O)c2c(F)cccc2F)sc2c1CCN(Cc1ccccc1)C2,i,3,-6,36*,13,6,14,23*
Cc1ccc(N/C=C/C(=O)c2sc(-c3ccccc3)nc2C)cc1,i,0,-2,39*,9,11,38*,47*
COCc1cc(C)nc2sc(C(=O)Nc3cccc(OC)c3)c(N)c12,i,1,1,2,-3,-1,/,/
O=C(CNC(=O)C1CCCCC1)Nc1ccc(F)c(Cl)c1,i,1,6,0,-5,2,/,/
CN(C)/C=C/C(=O)/C=C/c1cn(-c2ncc(C(F)(F)F)cc2Cl)c2ccccc12,i,4,4,32*,6,8,17,20
CC(C)(C(=O)N1CCC1(C)C(=O)NS(=O)(=O)c1ccccc1Cl)c1ccccc1 (configuration not stated),i,/,/,/,1,-4,/,/
Cn1c(SCc2nc(-c3ccccc3)no2)nnc1-c1cccs1,i,12,-12,-1,0,-2,/,/
COc1ccc(OCC(=O)N/N=C(\C)c2cc3ccccc3o2)cc1,i,0,3,27*,3,2,24,35*
Cc1cc(N2C(=O)C(O)=C(C(=O)c3cc4ccccc4o3)C2c2cccs2)no1 (configuration not stated),i,4,-4,41*,10,7,30*,39*
CCCCOc1ccc(C2=NNC(=O)CC2)cc1,i,-1,4,1,-4,-2,/,/
O=C(CCN1C(=O)/C(=C/c2cccs2)SC1=S)Nc1ccc(C(=O)O)cc1,i,7,5,31*,10,8,29*,39*
Cc1ccc(OCC(=O)NNC(=O)CCC(=O)Nc2ccc(C)cc2C)cc1,i,4,7,-7,-3,0,/,/

# Screens (PubChem)
